Reference: paper PMC2846203 (Journal of natural products, 2010)
Read-outs that look alike come from different tables or passages of the source. Marks after values point to notes of the source that are not given here.

Tests used:
mice [1] = conditions: mouse, cited from earlier work
mice [2] = conditions: mouse, cited from earlier work; remark: listed apart in the source
mice [3] = conditions: mouse, cited from earlier work; remark: listed apart in the source
α4β2 nAChR = α4β2 nAChR (Rattus norvegicus, UniProt P09483+P12390); assay: [3H]epibatidine binding assay; conditions: ratio of Ki values
α4β2 nAChR, sequence (P12390 25-500): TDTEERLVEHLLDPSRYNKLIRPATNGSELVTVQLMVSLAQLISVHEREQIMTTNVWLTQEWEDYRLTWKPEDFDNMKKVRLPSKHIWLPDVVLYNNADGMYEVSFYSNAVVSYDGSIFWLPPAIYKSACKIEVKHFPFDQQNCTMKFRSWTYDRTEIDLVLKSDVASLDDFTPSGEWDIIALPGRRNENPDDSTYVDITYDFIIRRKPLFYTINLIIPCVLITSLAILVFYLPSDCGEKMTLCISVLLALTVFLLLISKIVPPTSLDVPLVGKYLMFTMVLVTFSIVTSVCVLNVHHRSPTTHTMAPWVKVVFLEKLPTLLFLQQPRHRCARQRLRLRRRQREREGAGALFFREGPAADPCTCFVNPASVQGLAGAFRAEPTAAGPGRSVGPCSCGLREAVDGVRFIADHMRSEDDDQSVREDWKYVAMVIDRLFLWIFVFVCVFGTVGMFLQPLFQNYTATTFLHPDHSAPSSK
α4β2 nAChR, sequence (P09483 31-630): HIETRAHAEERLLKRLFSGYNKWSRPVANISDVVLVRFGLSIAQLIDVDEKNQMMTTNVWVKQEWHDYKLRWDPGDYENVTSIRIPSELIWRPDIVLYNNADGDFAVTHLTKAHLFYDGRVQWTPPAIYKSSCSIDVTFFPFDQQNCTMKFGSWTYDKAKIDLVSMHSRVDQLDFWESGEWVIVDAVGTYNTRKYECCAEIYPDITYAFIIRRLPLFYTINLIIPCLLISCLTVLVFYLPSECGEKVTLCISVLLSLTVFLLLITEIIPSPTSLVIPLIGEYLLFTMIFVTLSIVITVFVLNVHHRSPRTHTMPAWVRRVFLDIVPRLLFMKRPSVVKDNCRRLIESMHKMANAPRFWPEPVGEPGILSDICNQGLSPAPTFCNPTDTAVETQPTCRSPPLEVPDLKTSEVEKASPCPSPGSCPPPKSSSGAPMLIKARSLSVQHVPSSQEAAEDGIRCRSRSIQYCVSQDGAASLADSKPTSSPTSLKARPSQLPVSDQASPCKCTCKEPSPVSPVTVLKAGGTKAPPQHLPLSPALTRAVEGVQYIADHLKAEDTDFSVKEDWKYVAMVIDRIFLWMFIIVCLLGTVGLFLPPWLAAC

mice [4] = conditions: mouse, cited from earlier work; remark: listed apart in the source
mice [5] = assay: hot-plate test; format: in vivo, mouse
Procedure, shortened: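 Mice in a 10 cm glass cylinder on a 55.0 °C hot plate. Two control latencies, at least 10 min apart, per mouse; normal latency 8–12 sec. Endpoint: jumping or paw licking. Eight mice per dose got racemic hydrochloride test compound s.c. and were tested 5 min later. %MPE = [(test−control)/(40−control)]×100; ED50 from dose-response curve.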

mice [6] = assay: antagonism of nicotine-induced antinociception, hot-plate test; format: in vivo, mouse; conditions: for times more potent as an antagonist than varenicline in the hot-plate test: ratio of AD50 values
mice [7] = assay: hypothermia; format: in vivo, mouse; conditions: ratio of ED50 values
Procedure, shortened: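 Mouse rectal temperature read by thermistor probe (inserted 24 mm) and digital thermometer, just before and 30 min after s.c. saline or racemic hydrochloride test compound. Change in temperature calculated for each mouse.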

mice [8] = assay: tail-flick test; format: in vivo, mouse
Procedure, shortened: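 D'Amour–Smith tail-flick in mice. Racemic hydrochloride test compound given s.c., with testing 5 min later. %MPE = [(test−control)/(10−control)]×100. 8–12 mice per dose, minimum four doses; ED50 with confidence limits from the dose-response curve.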

mice [9] = assay: spontaneous activity; format: in vivo, mouse; conditions: ratio of ED50 values
mice [10] = assay: antagonism of nicotine-induced antinociception, tail-flick test; format: in vivo; conditions: Mus musculus, sc, read-out: AD50 (µg/kg) tail-flick
mice [11] = conditions: mouse; antagonism of nicotine-induced antinociception; cited from earlier work
mice [12] = conditions: mouse; antagonism of nicotine-induced antinociception; cited from earlier work; remark: listed apart in the source

## Clc1ncc([C@H]2C[C@@H]3CC[C@H]2N3)cc1-c1ccccc1 [5a]
Mice [1]; (confidence limits)
  ED50 mg/kg hypothermia: 0.4 ^g (0.1–0.9) mg/kg
Mice [2]; (confidence limits)
  ED50 mg/kg spontaneous activity: 0.35 ^g (0.2–0.85) mg/kg
Mice [3]; (confidence limits)
  ED50 mg/kg hot-plate: 1.0 ^g (0.5–2.0) mg/kg
α4β2 nAChR
  times higher affinity at the α4β2 nAChR than nicotine: 71 times
  times higher affinity at the α4β2 nAChR than varenicline: 6 times
Mice [4]; (confidence limits)
  ED50 mg/kg tail-flick: 0.7 ^g (0.5–1.0) mg/kg

## Nc1cccc(-c2cc([C@H]3C[C@@H]4CC[C@H]3N4)cnc2Cl)c1 [5j, 3′-(3-Aminophenyl)epibatidine]
Mice [5]; ratio of ED50 values
  times weaker than epibatidine (1), hot-plate: 75 times
Mice [6]; mouse, antagonism of nicotine-induced antinociception, (confidence limits)
  AD50 (µg/kg) hot-plate: 26 (5–90) µg/kg
Mice [6]
  times more potent as an antagonist than varenicline in the hot-plate test: 18 times
Mice [7]
  times weaker than epibatidine (1), hypothermia: 76 times
Mice [8]; ratio of ED50 values
  times weaker than epibatidine (1), tail-flick: 57 times
Mice [9]
  times weaker than epibatidine (1), spontaneous activity: 30 times

## COc1ccc(-c2cc([C@H]3C[C@@H]4CC[C@H]3N4)cnc2Cl)cc1 [5k, 3′-(4-Methoxylphenyl)epibatidine]
Mice [10]
  ED50: 10 µg/kg

## Clc1cccc(-c2cc([C@H]3C[C@@H]4CC[C@H]3N4)cnc2Cl)c1 [5e, 3′-(3-Chlorophenyl)epibatidine]
Mice [6]
  times more potent as an antagonist than varenicline in the hot-plate test: 5.9 times
α4β2 nAChR
  selectivity for α4β2 nAChR relative to α7 nAChR: greater than 2000 fold

## Clc1ccc([C@@H]2C[C@H]3CC[C@@H]2N3)cn1 [(+)-epibatidine, epibatidine]
Mice [4]
  ED50 mg/kg tail-flick: 0.0061 ^e mg/kg

## CN(C)c1cccc(-c2cc([C@H]3C[C@@H]4CC[C@H]3N4)cnc2Cl)c1 [5m, 3′-(3-Dimethylaminophenyl)epibatidine]
Mice [5]; mouse
  agonist activity in the hot-plate test: did not have agonist activity
Mice [8]; mouse
  agonist activity in the tail-flick test: did not have agonist activity

## c1cnc2cc3c(cc2n1)[C@@H]1CNC[C@H]3C1 [varenicline, reference compound]
Mice [1]
  ED50 mg/kg hypothermia: 2.8 mg/kg
Mice [2]
  ED50 mg/kg spontaneous activity: 2.1 mg/kg
Mice [11]
  AD50 (µg/kg) tail-flick: 0.2 µg/kg
Mice [3]
  agonist activity in the hot-plate test: inactive
Mice [12]
  AD50 (µg/kg) hot-plate: 470 µg/kg
Mice [4]
  agonist activity in the tail-flick test: inactive

## Clc1ccc([C@@H]2C[C@H]3CC[C@@H]2N3)cn1 [(−)-epibatidine, epibatidine]
Mice [4]
  ED50 mg/kg tail-flick: 0.0066 ^e mg/kg

## Fc1cccc(-c2cc([C@H]3C[C@@H]4CC[C@H]3N4)cnc2Cl)c1 [5c, 3′-(3-Fluorophenyl)epibatidine]
Mice [6]
  times more potent as an antagonist than varenicline in the hot-plate test: 5.5 times
